RAD54 inh: blocks human RAD54 Holliday junction branch migration; FAM/BHQ fluorescence; inhibition, % at 10.4 µM; 360,000 compounds, 0.14% hits; AID 602329;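 active means mean normalized replicate activity at least 40 and at least half of replicates scoring 40 or more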;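 further: 0% = median of neutral control wells and 100% = median of positive control wells; inhibitors cause a drop in the FAM fluorescence signal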
Target sequence (Q92698 whole entry, looked up): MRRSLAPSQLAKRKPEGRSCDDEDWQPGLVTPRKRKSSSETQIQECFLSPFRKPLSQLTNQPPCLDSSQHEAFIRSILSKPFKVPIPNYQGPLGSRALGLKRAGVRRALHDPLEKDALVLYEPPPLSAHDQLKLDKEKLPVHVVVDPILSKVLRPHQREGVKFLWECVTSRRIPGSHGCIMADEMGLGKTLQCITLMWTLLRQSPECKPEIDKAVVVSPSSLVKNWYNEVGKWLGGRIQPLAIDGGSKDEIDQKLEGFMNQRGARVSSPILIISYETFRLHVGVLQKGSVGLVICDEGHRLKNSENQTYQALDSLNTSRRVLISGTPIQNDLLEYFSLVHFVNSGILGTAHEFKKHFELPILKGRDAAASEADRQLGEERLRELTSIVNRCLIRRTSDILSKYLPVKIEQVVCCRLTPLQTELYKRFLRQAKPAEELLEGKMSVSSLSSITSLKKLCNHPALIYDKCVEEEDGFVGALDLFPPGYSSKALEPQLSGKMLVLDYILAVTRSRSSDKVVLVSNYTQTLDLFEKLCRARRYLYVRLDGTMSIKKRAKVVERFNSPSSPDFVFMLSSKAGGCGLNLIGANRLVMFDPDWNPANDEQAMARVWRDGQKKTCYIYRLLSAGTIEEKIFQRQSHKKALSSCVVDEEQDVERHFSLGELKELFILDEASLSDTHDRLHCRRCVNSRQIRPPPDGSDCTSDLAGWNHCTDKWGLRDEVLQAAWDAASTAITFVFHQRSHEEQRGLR
PvdQ acylase: P. aeruginosa PvdQ acylase inhibition. purified PvdQ acylase, fluorescence plate reader. 340,000 compounds, 0.063% hits. inhibition, % at 10 µM; in the data active means inhibition above about 30%, passing the limit was not always enough;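 further: 0% = vehicle neutral wells and 100% = reference inhibitor wells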
VIM-2 inh: blocks Pseudomonas aeruginosa VIM-2 metallo-beta-lactamase. 290,000 compounds, 0.89% hits. inhibition, % at 5.6 µM. purified VIM-2, nitrocefin hydrolysis, epi-absorbance fluorescence;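 active means inhibition above the mean of all tested compounds plus 3 SD, cutoff set per screening run, cut at about 7.5% in these data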;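 further: red hydrolysis product quenches plate fluorescence so inhibitors raise well fluorescence; 0% = enzyme with DMSO and 100% = DMSO without enzyme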
IMP-1 inh-1: inhibitors of Pseudomonas aeruginosa IMP-1 metallo-beta-lactamase; purified IMP-1, nitrocefin hydrolysis, epi-absorbance fluorescence; inhibition, % at 5.6 µM; 290,000 compounds, 0.45% hits;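 active means inhibition above the mean plus 3 SD of all compounds in the same screening run, cut at about 4.5% in these data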;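 further: 0% = IMP-1 with DMSO and 100% = DMSO wells lacking enzyme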
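Assay system: purified IMP-1; Quantity: IMP-1 0.2 nM before substrate addition; Medium: HEPES buffer pH 7.1 with ZnSO4 and Brij 35; Incubation: 15 min enzyme–compound preincubation, then 25 min nitrocefin reaction, 25 °C; Signal: fluorescence quenching readout, ex 480/em 530 nm; Controls: DMSO with and without IMP-1; Repeats: singlicate testing.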
FID counter: displaces DNA intercalator in HCV helicase counter-screen; DNA fluorescent intercalator displacement, fluorescence; inhibition, % at 7.9 µM; 290,000 compounds, 0.17% hits; in the data active means inhibition above about 37%;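 further: 0% = vehicle and 100% = reference compound; higher means more ethidium bromide displaced from hairpin DNA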
IMP-1 inh-2: selectivity counter-screen for VIM-2 inhibitors: IMP-1 metallo-beta-lactamase inhibitors; shares compounds with VIM-2 inh; purified IMP-1, nitrocefin hydrolysis, epi-absorbance fluorescence; inhibition, % at 5.6 µM; 1,300 tested, under 10 active; AID 1856; call rule not given here;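 further: 0% = enzyme with vehicle and 100% = vehicle without enzyme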
VIM-2 FRET ctr: inhibits VIM-2 in FRET assay to exclude epi-absorbance artifacts; shares compounds with VIM-2 inh; purified VIM-2, CCF2 FRET substrate hydrolysis; inhibition, % at 5.6 µM; 1,300 compounds, 23% hits;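 active means inhibition above the mean of all tested compounds plus 3 SD, cut at about 19% in these data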;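 further: 0% = VIM-2 plus DMSO and 100% = no enzyme wells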
TEM-1 counter: TEM-1 inhibition, counter-screen for VIM-2 inhibitors; shares compounds with VIM-2 inh; Purified TEM-1, nitrocefin hydrolysis, epi-absorbance fluorescence; inhibition, % at 5.6 µM; 1,300 compounds, 3% hits; AID 1866;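 active means inhibition above that campaign's mean inhibition plus 3 SD, cut at about 0.46% in these data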;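 further: 0% = TEM-1 with DMSO and 100% = TEM-1 with 100 µM potassium clavulanate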
VIM-2 inh conf: confirmation of P. aeruginosa VIM-2 metallo-beta-lactamase inhibitors; shares compounds with VIM-2 inh; purified VIM-2, nitrocefin hydrolysis, epi-absorbance; AID 2187; inhibition, % at 5.6 µM; 1,300 compounds, 96% hits;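 active means inhibition of the VIM-2 beta-lactamase enzyme above about 11% from the earlier first-round screen, limit read from the data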;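 further: 0% = VIM-2 with DMSO and 100% = buffer wells without enzyme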
Starred values were filed as active, the others as inactive. An excerpt weighted towards active compounds, which were near 1% of everything screened.

Results for COc1ccc(NC(=O)N[C@H]2CC[C@@H](CCNC(=O)c3cc(Cl)cc(Cl)c3)O[C@@H]2CO)cc1 ?
RAD54 inh: -10

What do the screens show for `Cn1c(SCC(=O)c2cc3ccccc3o2)nnc1-c1ccccc1`?
RAD54 inh: 2; PvdQ acylase: -7; VIM-2 inh: -5; IMP-1 inh-1: -2; FID counter: -16

What do the screens show for `O=C1/C(=C/C=C/c2ccccc2)Oc2c1ccc(O)c2CN1CCN(CCO)CC1`?
RAD54 inh: -22; PvdQ acylase: 1; VIM-2 inh: -2; IMP-1 inh-1: -1; FID counter: 1

Results for CO[C@@H]1CN(C)C(=O)c2cc(NC(C)=O)ccc2OC[C@@H](C)N(C(=O)c2ccccn2)C[C@H]1C ?
RAD54 inh: -12

How did Cc1c(OC(C)C(=O)NCc2ccccn2)ccc2c3c(c(=O)oc12)CCC3 (stereo not given) do in these assays?
RAD54 inh: 5; PvdQ acylase: -8; VIM-2 inh: 19*; IMP-1 inh-1: -1; FID counter: -34; IMP-1 inh-2: -2; VIM-2 FRET ctr: 2; TEM-1 counter: -5; VIM-2 inh conf: 28*

How did CCCCN(CC)CCNC(=O)c1cc2c(=O)n(C)c3ccccc3c2s1 do in these assays?
RAD54 inh: 33; PvdQ acylase: -9; VIM-2 inh: 21*; IMP-1 inh-1: 1; FID counter: 20; IMP-1 inh-2: -2; VIM-2 FRET ctr: 11; TEM-1 counter: -6; VIM-2 inh conf: 27*

Results for CCOC(=O)C(=CNc1ccc(NC2=NCC(C)S2)cc1)C(=O)OCC (stereo not given) ?
RAD54 inh: -6; PvdQ acylase: -3; VIM-2 inh: 28*; IMP-1 inh-1: -2; FID counter: -3; IMP-1 inh-2: -2; VIM-2 FRET ctr: -7; TEM-1 counter: -6; VIM-2 inh conf: 44*

Results for O=C(OCC(=O)N1CCN(C(=O)c2ccco2)CC1)c1cc(-c2ccco2)nc2ccccc12 ?
RAD54 inh: 6; PvdQ acylase: 0; VIM-2 inh: 15*; IMP-1 inh-1: 1; FID counter: -17; IMP-1 inh-2: -4; VIM-2 FRET ctr: -19; TEM-1 counter: -7; VIM-2 inh conf: 11*

What do the screens show for `O=S(=O)(Nc1ccccc1N1CCCCC1)c1ccccc1`?
RAD54 inh: -5; PvdQ acylase: 6; VIM-2 inh: 1; IMP-1 inh-1: -4; FID counter: -15

Results for COc1cccc(-c2ccc3c(c2)O[C@H](CN(C)Cc2cncnc2)[C@@H](C)CN([C@H](C)CO)S3(=O)=O)c1 ?
RAD54 inh: -2

How did CC(=O)c1c(C)n(-c2ccc(Cl)cc2)c2ccc(O)cc12 do in these assays?
PvdQ acylase: -12; VIM-2 inh: 14*; IMP-1 inh-1: -1; FID counter: -9; IMP-1 inh-2: -2; VIM-2 FRET ctr: 24*; TEM-1 counter: -4; VIM-2 inh conf: 16*

Results for NC(=S)NNc1cccc2cccnc12 ?
RAD54 inh: 5; PvdQ acylase: 7; VIM-2 inh: 18*; IMP-1 inh-1: -3; FID counter: 9; IMP-1 inh-2: -5; VIM-2 FRET ctr: -15; TEM-1 counter: -10; VIM-2 inh conf: 15*

What do the screens show for `CNC(=O)c1cc2c(=O)n3cccc(C)c3nc2n(C(C)C)c1=N`?
RAD54 inh: 32; PvdQ acylase: -33; VIM-2 inh: 12*; IMP-1 inh-1: 1; FID counter: 1; IMP-1 inh-2: -3; VIM-2 FRET ctr: -92; TEM-1 counter: -6; VIM-2 inh conf: 26*

How did Oc1ccc(-c2nccc(-c3ccc(F)cc3)n2)cc1 do in these assays?
RAD54 inh: 3; PvdQ acylase: 11; VIM-2 inh: 16*; IMP-1 inh-1: -2; FID counter: -5; IMP-1 inh-2: -2; VIM-2 FRET ctr: -6; TEM-1 counter: -4; VIM-2 inh conf: 31*

Results for Cc1ccccc1NC(=O)CSc1nc(N)c(C#N)c(-c2cccs2)c1C#N ?
RAD54 inh: 8; PvdQ acylase: -1; VIM-2 inh: -4; IMP-1 inh-1: 12*; FID counter: 2

How did NC(=S)Nc1cccc2cccnc12 do in these assays?
RAD54 inh: 10; PvdQ acylase: -10; VIM-2 inh: -4; IMP-1 inh-1: 0; FID counter: 2

How did Cc1c(OCC(=O)N2CCC[C@@H]2C(=O)O)ccc2c3c(c(=O)oc12)CCC3 do in these assays?
RAD54 inh: -3; PvdQ acylase: 0; VIM-2 inh: 36*; IMP-1 inh-1: -4; FID counter: -27; IMP-1 inh-2: -3; VIM-2 FRET ctr: 51*; TEM-1 counter: -10; VIM-2 inh conf: 37*

What do the screens show for `O=C(O)COc1ccccc1/C=N/n1c(C2CCCCC2)n[nH]c1=S`?
RAD54 inh: 6; PvdQ acylase: 3; VIM-2 inh: 27*; IMP-1 inh-1: -4; FID counter: -21; IMP-1 inh-2: -3; VIM-2 FRET ctr: 53*; TEM-1 counter: -8; VIM-2 inh conf: 40*

What do the screens show for `Cn1nc(-c2ccc(NCCO)c([N+](=O)[O-])c2)c2ccccc2c1=O`?
PvdQ acylase: 9; VIM-2 inh: 16*; IMP-1 inh-1: -3; FID counter: 0; IMP-1 inh-2: -4; VIM-2 FRET ctr: 3; TEM-1 counter: -8; VIM-2 inh conf: 45*

How did CS(=O)(=O)Nc1ccc2c(c1)[C@H]1C[C@@H](CC(=O)NCC3CC3)O[C@H](CO)[C@H]1O2 do in these assays?
RAD54 inh: -29

What do the screens show for `Cc1ccc(C)c(N2CCN(C(=S)Nc3ccc4nc(N5CCOCC5)cc(C)c4c3)CC2)c1`?
RAD54 inh: 1; PvdQ acylase: -19; VIM-2 inh: -5; IMP-1 inh-1: -2; FID counter: 4

What do the screens show for `COC(=O)CSc1nc(N)c(C#N)c(-c2ccc(O)cc2)c1C#N`?
RAD54 inh: 14; PvdQ acylase: -4; VIM-2 inh: 18*; IMP-1 inh-1: -1; FID counter: -2; IMP-1 inh-2: -3; VIM-2 FRET ctr: 0; TEM-1 counter: -7; VIM-2 inh conf: 36*

Results for O=C(C[C@@H]1CC[C@H]2[C@@H](COC[C@@H](O)CN2CC2CCCCC2)O1)NCc1ccc(Cl)cc1 ?
RAD54 inh: 1

What do the screens show for `Cn1c(C(=O)NCCCN2CCCC2=O)cc2c(=O)n(C)c3ccccc3c21`?
RAD54 inh: -3; PvdQ acylase: -12; VIM-2 inh: 13*; IMP-1 inh-1: -3; FID counter: -27; IMP-1 inh-2: -3; VIM-2 FRET ctr: -3; TEM-1 counter: -6; VIM-2 inh conf: 29*

What do the screens show for `O=C(O)Cn1cccc1C(=O)c1ccccc1`?
RAD54 inh: -8; PvdQ acylase: -9; VIM-2 inh: 33*; IMP-1 inh-1: -3; FID counter: 1; IMP-1 inh-2: -2; VIM-2 FRET ctr: 49*; TEM-1 counter: -4; VIM-2 inh conf: 30*

What do the screens show for `O=C1NCC(=O)N2[C@@H]1C[C@@H](C(=O)NCc1ccc(F)cc1)[C@H]2c1ccc(O)cc1`?
RAD54 inh: -15

How did O=C(CSc1ccc(-c2ccccn2)nn1)c1ccc(F)cc1 do in these assays?
RAD54 inh: -9; PvdQ acylase: -14; VIM-2 inh: -6; IMP-1 inh-1: -16; FID counter: -2

What do the screens show for `Cc1cc(N2C(=O)CC(N3CCN(c4ccc(C(=O)c5cccs5)cc4)CC3)C2=O)no1` (stereo not given)?
RAD54 inh: 10; PvdQ acylase: -3; VIM-2 inh: 13*; IMP-1 inh-1: -2; FID counter: -36; IMP-1 inh-2: -4; VIM-2 FRET ctr: 0; TEM-1 counter: -7; VIM-2 inh conf: 3

How did N#Cc1c2c(c(NCCCN3CCOCC3)n3c1nc1ccccc13)CCC2 do in these assays?
RAD54 inh: 9; PvdQ acylase: 2; VIM-2 inh: 14*; IMP-1 inh-1: -1; FID counter: 4; IMP-1 inh-2: -2; VIM-2 FRET ctr: -6; TEM-1 counter: -9; VIM-2 inh conf: 38*

From PubChem BioAssay
